In ChEMBL document CHEMBL4304739, “Discovery of 3-(Indol-5-yl)-indazole Derivatives as Novel Myeloid Differentiation Protein 2/Toll-like Receptor 4 Antagonists for Treatment of Acute Lung Injury” (J Med Chem, 2019):
Activity calls are given as the source filed them. The rule behind the calls is not given here.

Assays:
[1] = target: Insulin-like growth factor 1 receptor (Homo sapiens) (UniProt P08069); assay: Inhibition of wild-type human partial length IGF1R (L972 to D1294 residues) expressed in bacterial expression system at 1 uM by Kinomescan method
Outline: (§1)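 Binding-competition screen on the KINOMEscan platform, run by the provider, with the test compound at 1 μM. Readout is percent of control: (test signal − positive control signal)/(negative control signal − positive control signal) × 100. The DMSO negative control is set as 100% Ctrl and a control compound as 0% Ctrl. Lower values mean stronger hits.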

[2] = target: Phosphatidylinositol 4,5-bisphosphate 3-kinase catalytic subunit alpha isoform (Homo sapiens) (UniProt P42336); assay: Inhibition of wild-type human partial length PIK3CA (R108 to N1068 residues) expressed in mammalian expression system at 1 uM by Kinomescan method; outline: as §1
[3] = target: Inhibitor of nuclear factor kappa-B kinase subunit beta (Homo sapiens) (UniProt O14920); assay: Inhibition of wild-type human full length IKK-beta (M1 to S756 residues) expressed in mammalian expression system at 1 uM by Kinomescan method
Outline: (§2)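 KINOMEscan competition binding screen at 1 μM compound. Results reported as % of control = (test − positive control)/(DMSO negative control − positive control) × 100, where lower values mean stronger hits.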

Peritoneal macrophage = assay: Cytotoxicity against ICR mouse peritoneal macrophages assessed as reduction in cell viability at 10 uM measured after 24 hrs by MTT assay; assay type: cell-based
Outline: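 Peritoneal macrophages from ICR mice, 2.0×10^4 cells/well in DMEM with 10% FBS. Cells exposed to compound for 24 h, then MTT (5 mg/ml in 0.9% NaCl) added for 4 h at 37 °C in 5% CO2. Absorbance read at 490 nm; final DMSO 0.1%.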

[4] = target: Platelet-derived growth factor receptor alpha (Homo sapiens) (UniProt P16234); assay: Inhibition of wild-type human partial length PDGFRA (V575 to D1002 residues) expressed in mammalian expression system at 1 uM by Kinomescan method; outline: as §1
[5] = test system: Mast/stem cell growth factor receptor Kit (Homo sapiens), P10721 [V559D,T670I]; assay: Inhibition of human partial length KIT V559D/T670I double mutant (Y545 to D952 residues) expressed in bacterial expression system at 1 uM by Kinomescan method
Outline: (§3)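 KINOMEscan competition binding panel (98 kinases) run by the provider, compound screened once at 1 μM. Read-out is percent of control: [(test signal − positive control signal)/(negative control signal − positive control signal)] × 100. DMSO negative control sets 100% Ctrl and a control compound sets 0% Ctrl; lower values mean stronger hits.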

[6] = target: Cyclin-dependent kinase 19 (Homo sapiens) (UniProt Q9BWU1); assay: Inhibition of wild-type human partial length CDK11 (M1 to N360 residues) expressed in bacterial expression system at 1 uM by Kinomescan method; outline: as §1
[7] = target: Mast/stem cell growth factor receptor Kit (Homo sapiens) (UniProt P10721); assay: Inhibition of wild-type human partial length KIT (I571 to D952 residues) expressed in bacterial expression system at 1 uM by Kinomescan method; outline: as §3
[8] = target: Casein kinase I isoform delta (Homo sapiens) (UniProt P48730); assay: Inhibition of wild-type human full length CSNK1D (M1 to K409 residues) expressed in bacterial expression system at 1 uM by Kinomescan method; outline: as §2
[9] = target: MAP/microtubule affinity-regulating kinase 3 (Homo sapiens) (UniProt P27448); assay: Inhibition of wild-type human full length MARK3 (M1 to L729 residues) expressed in bacterial expression system at 1 uM by Kinomescan method; outline: as §2
Mus musculus = assay: Antiinflammatory activity in LPS-induced C57BL/6 mouse model of acute lung injury assessed as reduction in IL33 mRNA level at 10 mg/kg, iv pretreated for 15 mins followed by LPS stimulation and measured after 6 hrs by SYBR green staining-based qRT-PCR analysis; assay type: functional, organism-based
Outline: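 Total lung RNA extracted, with DNase I removal of residual DNA. Quantitative PCR with mouse gene primers; each gene normalized to β-actin. C57BL/6 mice given compound iv 15 min before intraperitoneal LPS (20 mg/kg) and killed at 6 h.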

[10] = target: Serine/threonine-protein kinase PLK4 (Homo sapiens) (UniProt O00444); assay: Inhibition of wild-type human partial length PLK4 (M1 to S273 residues) expressed in mammalian expression system at 1 uM by Kinomescan method; outline: as §1
[11] = target: Ribosomal protein S6 kinase alpha-3 (Homo sapiens) (UniProt P51812); assay: Inhibition of wild-type human partial length N-terminal RSK2 kinase domain 1 (M1 to D394 residues) expressed in mammalian expression system at 1 uM by Kinomescan method; outline: as §1
[12] = target: Phosphatidylinositol 4-phosphate 3-kinase C2 domain-containing subunit beta (Homo sapiens) (UniProt O00750); assay: Inhibition of wild-type human partial length PIK3C2B (M1 to L1634 residues) expressed in mammalian expression system at 1 uM by Kinomescan method; outline: as §1
[13] = target: Serine/threonine-protein kinase PAK 4 (Homo sapiens) (UniProt O96013); assay: Inhibition of wild-type human partial length PAK4 (Q144 to R438 residues) expressed in bacterial expression system at 1 uM by Kinomescan method; outline: as §1
[14] = target: cAMP-dependent protein kinase catalytic subunit alpha (Homo sapiens) (UniProt P17612); assay: Inhibition of wild-type human partial length PKAC-alpha (G10 to F351 residues) expressed in bacterial expression system at 1 uM by Kinomescan method; outline: as §1
[15] = target: MAP kinase-activated protein kinase 2 (Homo sapiens) (UniProt P49137); assay: Inhibition of wild-type human partial length MAPKAPK2 (V48 to D345 residues) expressed in bacterial expression system at 1 uM by Kinomescan method; outline: as §1
Homo sapiens = organism: Homo sapiens; assay: Inhibition of EGFP-fused NFkappaB (unknown origin) stably expressed in mouse RAW 264.7 cells assessed as reduction in LPS-induced transcriptional activation at 10 uM measured after 3 hrs by flow cytometric analysis; assay type: cell-based
Outline: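 RAW264.7 cells stably carrying an NF-κB response element–EGFP reporter (lentiviral, puromycin-selected). Cells treated with 500 ng/mL LPS for 1 h, then vehicle or compound (10 μM) for 3 h. EGFP signal measured by flow cytometry.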

[16] = target: SRSF protein kinase 3 (Homo sapiens) (UniProt Q9UPE1); assay: Inhibition of wild-type human partial length SRPK3 (P41 to P567 residues) expressed in bacterial expression system at 1 uM by Kinomescan method
Outline: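 Single-concentration screen at 1 μM on the KINOMEscan panel (98 kinases), run by the platform provider. Results are given as percent of control: % Ctrl = [(test signal − positive control signal)/(negative control signal − positive control signal)] × 100. DMSO serves as negative control (100% Ctrl) and a control compound as positive control (0% Ctrl). Lower values mean stronger binding hits.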

[17] = target: Activin receptor type-1B (Homo sapiens) (UniProt P36896); assay: Inhibition of wild-type human ACVR1B (S187 to I505 residues) expressed in bacterial expression system at 1 uM by Kinomescan method; outline: as §2
[18] = target: Mitogen-activated protein kinase 11 (Homo sapiens) (UniProt Q15759); assay: Inhibition of wild-type human full length p38-beta (M1 to Q364 residues) expressed in bacterial expression system at 1 uM by Kinomescan method; outline: as §2

Chain of Platelet-derived growth factor receptor alpha (Homo sapiens) (P16234 whole entry, the tested form may be a part): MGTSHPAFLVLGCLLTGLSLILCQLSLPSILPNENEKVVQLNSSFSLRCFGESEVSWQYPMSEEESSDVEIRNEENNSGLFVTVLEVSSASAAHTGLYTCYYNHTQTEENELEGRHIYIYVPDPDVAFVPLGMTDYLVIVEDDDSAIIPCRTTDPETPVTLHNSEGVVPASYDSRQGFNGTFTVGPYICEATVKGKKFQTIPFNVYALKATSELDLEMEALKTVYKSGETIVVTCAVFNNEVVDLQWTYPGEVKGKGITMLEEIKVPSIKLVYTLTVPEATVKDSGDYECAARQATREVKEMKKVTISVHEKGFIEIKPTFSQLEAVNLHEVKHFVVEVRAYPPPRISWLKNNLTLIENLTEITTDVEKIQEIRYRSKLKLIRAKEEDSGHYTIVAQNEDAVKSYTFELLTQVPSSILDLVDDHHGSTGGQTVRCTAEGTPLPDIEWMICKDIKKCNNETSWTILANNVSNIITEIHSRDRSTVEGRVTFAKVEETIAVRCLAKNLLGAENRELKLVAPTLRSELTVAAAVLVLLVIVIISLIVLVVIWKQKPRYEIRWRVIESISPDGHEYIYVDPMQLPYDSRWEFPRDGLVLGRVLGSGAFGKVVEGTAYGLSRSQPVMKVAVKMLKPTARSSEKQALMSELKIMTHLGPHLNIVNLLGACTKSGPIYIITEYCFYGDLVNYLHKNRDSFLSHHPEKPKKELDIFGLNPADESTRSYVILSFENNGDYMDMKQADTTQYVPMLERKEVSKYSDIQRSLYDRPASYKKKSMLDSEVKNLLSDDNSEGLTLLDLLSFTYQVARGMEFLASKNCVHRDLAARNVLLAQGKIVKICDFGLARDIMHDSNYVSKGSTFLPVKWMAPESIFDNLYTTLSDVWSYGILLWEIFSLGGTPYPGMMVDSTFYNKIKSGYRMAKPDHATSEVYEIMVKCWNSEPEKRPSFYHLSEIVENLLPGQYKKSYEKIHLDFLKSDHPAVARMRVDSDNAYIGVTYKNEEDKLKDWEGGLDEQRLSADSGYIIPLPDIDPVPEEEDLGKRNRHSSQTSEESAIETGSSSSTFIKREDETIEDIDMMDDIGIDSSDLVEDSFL
Chain of Serine/threonine-protein kinase PAK 4 (Homo sapiens) (O96013 whole entry, looked up, the tested form may be a part): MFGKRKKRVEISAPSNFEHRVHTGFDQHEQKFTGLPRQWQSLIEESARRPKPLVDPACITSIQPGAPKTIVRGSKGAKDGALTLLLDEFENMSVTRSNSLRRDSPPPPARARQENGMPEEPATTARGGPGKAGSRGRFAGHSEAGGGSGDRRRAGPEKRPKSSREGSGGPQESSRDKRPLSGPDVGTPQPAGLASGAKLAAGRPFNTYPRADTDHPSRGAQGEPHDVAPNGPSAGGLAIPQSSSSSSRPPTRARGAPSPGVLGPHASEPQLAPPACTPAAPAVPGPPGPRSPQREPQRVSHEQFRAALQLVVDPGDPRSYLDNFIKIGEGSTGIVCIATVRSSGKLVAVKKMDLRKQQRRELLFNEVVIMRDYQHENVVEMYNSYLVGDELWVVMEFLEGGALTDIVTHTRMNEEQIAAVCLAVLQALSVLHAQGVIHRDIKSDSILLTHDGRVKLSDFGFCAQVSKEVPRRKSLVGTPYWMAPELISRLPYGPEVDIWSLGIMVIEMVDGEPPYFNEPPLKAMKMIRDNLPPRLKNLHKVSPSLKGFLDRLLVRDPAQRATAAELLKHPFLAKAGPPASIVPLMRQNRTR
Chain of Inhibitor of nuclear factor kappa-B kinase subunit beta (Homo sapiens) (O14920 whole entry, the tested form may be a part): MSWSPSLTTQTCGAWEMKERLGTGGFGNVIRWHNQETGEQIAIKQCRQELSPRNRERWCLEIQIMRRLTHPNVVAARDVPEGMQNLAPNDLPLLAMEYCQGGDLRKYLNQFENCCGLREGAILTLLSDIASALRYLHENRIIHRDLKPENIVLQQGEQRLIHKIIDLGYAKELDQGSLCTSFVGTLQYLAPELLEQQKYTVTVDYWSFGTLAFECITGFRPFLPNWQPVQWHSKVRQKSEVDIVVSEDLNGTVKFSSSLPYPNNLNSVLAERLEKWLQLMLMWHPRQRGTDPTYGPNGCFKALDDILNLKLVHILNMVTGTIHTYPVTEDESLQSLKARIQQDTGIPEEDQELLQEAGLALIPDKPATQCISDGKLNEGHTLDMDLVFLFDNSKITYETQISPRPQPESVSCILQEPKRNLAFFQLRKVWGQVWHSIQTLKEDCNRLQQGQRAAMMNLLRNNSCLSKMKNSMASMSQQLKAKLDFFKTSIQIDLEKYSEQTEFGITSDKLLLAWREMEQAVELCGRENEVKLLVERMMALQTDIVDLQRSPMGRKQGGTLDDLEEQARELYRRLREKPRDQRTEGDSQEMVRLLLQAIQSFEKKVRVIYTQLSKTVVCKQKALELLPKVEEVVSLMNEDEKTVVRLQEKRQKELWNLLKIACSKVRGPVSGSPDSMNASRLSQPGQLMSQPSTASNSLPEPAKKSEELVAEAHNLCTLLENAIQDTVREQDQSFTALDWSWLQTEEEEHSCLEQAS
Chain of Casein kinase I isoform delta (Homo sapiens) (P48730 whole entry, looked up, the tested form may be a part, canonical isoform): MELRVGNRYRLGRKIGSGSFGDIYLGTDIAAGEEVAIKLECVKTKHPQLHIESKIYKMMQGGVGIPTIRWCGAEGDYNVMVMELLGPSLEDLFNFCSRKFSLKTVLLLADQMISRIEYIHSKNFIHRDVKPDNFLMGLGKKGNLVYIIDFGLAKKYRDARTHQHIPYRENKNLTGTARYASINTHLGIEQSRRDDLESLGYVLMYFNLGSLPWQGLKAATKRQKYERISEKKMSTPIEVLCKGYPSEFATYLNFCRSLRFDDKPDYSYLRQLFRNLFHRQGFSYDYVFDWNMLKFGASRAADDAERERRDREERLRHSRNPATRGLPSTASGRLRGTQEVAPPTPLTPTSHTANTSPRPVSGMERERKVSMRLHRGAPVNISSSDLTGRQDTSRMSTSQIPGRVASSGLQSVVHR
Chain of Activin receptor type-1B (Homo sapiens) (P36896 whole entry, the tested form may be a part): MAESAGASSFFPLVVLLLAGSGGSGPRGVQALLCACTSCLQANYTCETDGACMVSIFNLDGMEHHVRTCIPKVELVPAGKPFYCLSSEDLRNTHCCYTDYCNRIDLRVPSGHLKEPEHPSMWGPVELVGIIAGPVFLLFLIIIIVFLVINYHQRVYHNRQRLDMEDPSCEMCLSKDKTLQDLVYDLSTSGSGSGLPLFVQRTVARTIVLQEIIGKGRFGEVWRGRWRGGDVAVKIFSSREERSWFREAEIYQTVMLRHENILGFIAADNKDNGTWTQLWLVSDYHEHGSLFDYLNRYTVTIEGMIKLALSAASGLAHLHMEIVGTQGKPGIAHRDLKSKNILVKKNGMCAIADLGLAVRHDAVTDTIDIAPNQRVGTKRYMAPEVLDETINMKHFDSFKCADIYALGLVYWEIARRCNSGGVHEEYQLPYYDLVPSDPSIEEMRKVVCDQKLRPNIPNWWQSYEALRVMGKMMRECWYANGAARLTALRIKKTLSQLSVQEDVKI
Chain of MAP/microtubule affinity-regulating kinase 3 (Homo sapiens) (P27448 whole entry, looked up, the tested form may be a part): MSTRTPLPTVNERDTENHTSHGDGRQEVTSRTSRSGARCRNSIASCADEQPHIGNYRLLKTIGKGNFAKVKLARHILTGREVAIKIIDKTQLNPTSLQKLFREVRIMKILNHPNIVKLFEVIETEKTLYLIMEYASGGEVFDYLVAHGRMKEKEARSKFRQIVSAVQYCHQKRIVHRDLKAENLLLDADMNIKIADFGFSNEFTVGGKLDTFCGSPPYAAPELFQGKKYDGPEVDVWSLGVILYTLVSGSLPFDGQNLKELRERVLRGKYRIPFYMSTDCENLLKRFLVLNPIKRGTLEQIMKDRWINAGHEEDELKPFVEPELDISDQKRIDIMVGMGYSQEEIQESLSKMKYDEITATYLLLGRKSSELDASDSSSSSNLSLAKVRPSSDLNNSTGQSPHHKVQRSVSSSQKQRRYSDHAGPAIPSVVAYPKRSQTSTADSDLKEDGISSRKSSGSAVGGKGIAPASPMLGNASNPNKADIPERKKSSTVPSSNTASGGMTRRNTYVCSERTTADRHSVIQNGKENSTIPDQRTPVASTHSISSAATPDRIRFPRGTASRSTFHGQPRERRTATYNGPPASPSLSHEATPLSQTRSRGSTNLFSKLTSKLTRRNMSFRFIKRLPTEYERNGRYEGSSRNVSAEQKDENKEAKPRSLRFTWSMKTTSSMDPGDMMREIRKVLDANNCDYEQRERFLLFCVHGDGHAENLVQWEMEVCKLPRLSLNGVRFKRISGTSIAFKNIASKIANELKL
Chain of Ribosomal protein S6 kinase alpha-3 (Homo sapiens) (P51812 whole entry, the tested form may be a part): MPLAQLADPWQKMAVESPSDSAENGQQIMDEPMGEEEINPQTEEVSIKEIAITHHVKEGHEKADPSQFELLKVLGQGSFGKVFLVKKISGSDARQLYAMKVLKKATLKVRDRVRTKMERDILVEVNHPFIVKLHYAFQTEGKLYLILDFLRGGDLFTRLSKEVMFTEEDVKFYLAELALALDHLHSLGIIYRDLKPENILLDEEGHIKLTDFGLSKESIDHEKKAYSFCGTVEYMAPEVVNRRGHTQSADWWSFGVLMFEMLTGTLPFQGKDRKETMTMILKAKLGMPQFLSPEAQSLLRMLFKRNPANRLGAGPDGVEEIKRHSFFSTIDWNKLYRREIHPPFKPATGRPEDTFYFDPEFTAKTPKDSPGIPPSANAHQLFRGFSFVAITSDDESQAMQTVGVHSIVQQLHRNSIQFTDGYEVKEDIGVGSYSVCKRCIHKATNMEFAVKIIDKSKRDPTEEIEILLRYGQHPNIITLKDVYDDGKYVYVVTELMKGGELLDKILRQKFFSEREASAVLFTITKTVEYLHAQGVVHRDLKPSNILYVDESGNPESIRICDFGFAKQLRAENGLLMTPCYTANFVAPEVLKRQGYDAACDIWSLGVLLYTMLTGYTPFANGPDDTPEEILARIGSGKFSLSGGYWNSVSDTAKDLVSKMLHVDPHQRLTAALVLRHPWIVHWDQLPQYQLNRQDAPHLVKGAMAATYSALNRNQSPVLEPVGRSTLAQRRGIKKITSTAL

For `O=C(Nc1ccc2[nH]nc(-c3ccc4[nH]ccc4c3)c2c1)c1c(Cl)cccc1Cl`, the inhibition [1] was “inactive”, the inhibition [2] was “inactive” and the inhibition [3] was “inactive”. The Activity (Peritoneal macrophage) was “Non-Toxic”, the inhibition [4] was “inactive” and the inhibition [5] was “inactive”. The inhibition [6] was “inactive”, the inhibition [7] was “inactive” and the inhibition [8] was “inactive”. For the same molecule, the inhibition [9] was “inactive”, the Activity (Mus musculus) was “Active” and the inhibition [10] was “inactive”. The inhibition [11] was “inactive”, the inhibition [12] was “inactive” and the inhibition [13] was “inactive”. The inhibition [14] was “inactive”, the inhibition [15] was “inactive” and the inhibition (Homo sapiens) was “Active”. The inhibition [16] was “inactive”, the inhibition [17] was “inactive” and the inhibition [18] was “inactive”.
